Calls of active or inactive are those of the source. No cut-off for these calls is given here.

This passage reports Activity and IC50 results from ChEMBL document CHEMBL4017482, “4-Connected azabicyclo[5.3.0]decane Smac mimetics-Zn2+ chelators as dual action antitumoral agents” (Bioorg Med Chem Lett, 2017).

Experiment [1] addresses E3 ubiquitin-protein ligase XIAP (Homo sapiens) (UniProt P98170). Nature of the experiment: Induction of XIAP degradation in smac mimetic-resistant human MDA-MB-453 cells at 5 uM measured after 24 hrs by Western blot analysis.
Experiment [2] shares this target. Nature of the experiment: Induction of XIAP degradation in smac mimetic-sensitive human MDA-MB-231 cells at 5 uM measured after 24 hrs by Western blot analysis.
In experiment [3] the test system is MDA-MB-453. Description: Induction of apoptosis in smac mimetic-resistant human MDA-MB-453 cells assessed as increase in cleaved casapse-3 at 5 uM measured after 24 hrs by Western blot analysis. Type of experiment: functional, cell-based. Background: In western blotting, separated proteins are transferred to a membrane and probed.
Experiment [4] concerns MDA-MB-453. Nature of the experiment: Induction of apoptosis in smac mimetic-resistant human MDA-MB-453 cells assessed as increase in cleaved PARP level at 5 uM measured after 24 hrs by Western blot analysis. Type of experiment: functional, cell-based.
Experiment [5] concerns MDA-MB-453. Description: Cytotoxicity against human smac mimetic-sensitive human MDA-MB-453 cells after 24 hrs by CellTiter-Glo assay. The note with it: MDA-MB-453, 24 h. Background: In ATP-based viability assays light output follows the ATP content of the culture.
Experiment [6] in a line: Metal chelating activity of compound assessed as 1:1 stoichiometry for compound-Zn2+ complex at 50 uM measured after 15 mins by spectrofluorimetric method. Type of experiment: functional. Summed up: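 Compounds were titrated with Zn2+, and chelation was followed by fluorescence spectroscopy.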
In experiment [7] the test system is MDA-MB-231. Nature of the experiment: Induction of apoptosis in smac mimetic-sensitive human MDA-MB-231 cells assessed as increase in cleaved casapse-3 at 5 uM measured after 24 hrs by Western blot analysis. Type of experiment: functional, cell-based.
In experiment [8] the test system is MDA-MB-231. Nature of the experiment: Induction of apoptosis in smac mimetic-sensitive human MDA-MB-231 cells assessed as increase in cleaved PARP level at 5 uM measured after 24 hrs by Western blot analysis. Type of experiment: functional, cell-based.
Experiment [9] relates to MDA-MB-231. Description: Cytotoxicity against human smac mimetic-sensitive human MDA-MB-231 cells after 24 hrs by CellTiter-Glo assay. The note with it: MDA-MB-231, 24 h.

E3 ubiquitin-protein ligase XIAP (Homo sapiens), sequence (P98170 whole entry): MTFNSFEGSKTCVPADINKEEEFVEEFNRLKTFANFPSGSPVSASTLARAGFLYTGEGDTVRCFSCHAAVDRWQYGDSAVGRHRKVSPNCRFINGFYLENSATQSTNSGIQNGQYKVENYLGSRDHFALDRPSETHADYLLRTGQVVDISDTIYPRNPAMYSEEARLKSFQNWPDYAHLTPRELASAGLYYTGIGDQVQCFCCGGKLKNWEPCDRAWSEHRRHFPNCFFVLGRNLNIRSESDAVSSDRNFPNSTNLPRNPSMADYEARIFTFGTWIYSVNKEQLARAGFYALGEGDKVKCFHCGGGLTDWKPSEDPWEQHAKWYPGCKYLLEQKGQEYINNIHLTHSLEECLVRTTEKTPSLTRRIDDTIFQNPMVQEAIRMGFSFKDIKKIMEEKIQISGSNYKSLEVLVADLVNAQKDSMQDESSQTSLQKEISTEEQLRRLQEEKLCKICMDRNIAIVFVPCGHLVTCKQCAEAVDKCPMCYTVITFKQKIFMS

Consider `CC[C@H](NC)C(=O)N[C@@H]1C(=O)N2[C@@H](CC[C@@H]1CNC(=O)c1ccccc1)CC[C@H]2C(=O)N[C@H](C(=O)NCCN(Cc1ccccn1)Cc1ccccn1)c1ccccc1`, for which the result in [1] and in experiment [2] was inactive.
A word on the IC50: it is the concentration that inhibits the measured activity by half. A lower IC50 goes with greater potency in that assay. With `CC[C@H](NC)C(=O)N[C@@H]1C(=O)N2[C@@H](CC[C@@H]1CNC(=O)COCCOCCNC(=O)CN(Cc1ccccn1)Cc1ccccn1)CC[C@H]2C(=O)NC(c1ccccc1)c1ccccc1`, the outcome in [1] and in experiment [6] was Active. The result in [3], in experiment [4], in experiment [7], in experiment [8] and in experiment [2] was inactive. The IC50 in experiment [5] and in [9] was over 25 µM throughout.
As to `CC[C@H](NC)C(=O)N[C@@H]1C(=O)N2[C@@H](CC[C@@H]1CNC(=O)CCNC(=O)CN(Cc1ccccn1)Cc1ccccn1)CC[C@H]2C(=O)NC(c1ccccc1)c1ccccc1`, the outcome in experiment [3], in experiment [4], in experiment [7], in [8] and in [2] was inactive. The IC50 in experiment [5] and in [9] was over 25 µM throughout. Also, the result in [6] was Active.
On to `CC[C@H](NC)C(=O)N[C@@H]1C(=O)N2[C@@H](CC[C@@H]1CNC(=O)CCCCCCCCCCNC(=O)CN(Cc1ccccn1)Cc1ccccn1)CC[C@H]2C(=O)NC(c1ccccc1)c1ccccc1`, for which the outcome in [1], in [3] and in experiment [4] was inactive. In addition, the IC50 in experiment [5] was over 25 µM; in experiment [9], 0.97 µM. Moreover, the outcome in experiment [6], in experiment [7], in [8] and in experiment [2] was Active.
For the compound `CC[C@H](NC)C(=O)N[C@@H]1C(=O)N2[C@@H](CC[C@@H]1CNC(=O)c1ccccc1)CC[C@H]2C(=O)NC(c1ccccc1)c1ccccc1`, the outcome in [1] and in experiment [2] was inactive. For the same compound, the values for the IC50 in [5] and in experiment [9] were over 25 µM and 4.1 µM, respectively. The outcome in experiment [7] and in [8] was Active.
Consider `CC[C@H](NC)C(=O)N[C@@H]1C(=O)N2[C@@H](CC[C@@H]1CNC(=O)CN(Cc1ccccn1)Cc1ccccn1)CC[C@H]2C(=O)NC(c1ccccc1)c1ccccc1`, for which the outcome in experiment [3], in experiment [4] and in experiment [2] was inactive. The figures for the IC50 in experiment [5] and in experiment [9] were over 25 µM and 6.5 µM, respectively. Besides, the outcome in experiment [6], in experiment [7] and in experiment [8] was Active.
